# How the values were obtained:
# Staphylococcus aureus [1] = assay: Antibacterial activity against methicillin-resistant Staphylococcus aureus NRS107 after 20 hrs by broth microdilution assay; type: functional; details: NRS107, 20 h
# Summary of the method: (§1)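 Broth microdilution per CLSI in cation-adjusted Mueller Hinton broth. Compounds serially diluted, in triplicate. Incubation at 37 °C for at least 20 hours. MIC taken as the lowest concentration with no visible bacterial growth.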
# Staphylococcus aureus [2] = assay: Antibacterial activity against methicillin-resistant Staphylococcus aureus USA300 after 20 hrs by broth microdilution assay; type: functional; details: USA300, 20 h; summary of the method: as §1
# Staphylococcus aureus [3] = assay: Bactericidal activity against methicillin-resistant Staphylococcus aureus USA300 up to 18 hrs by broth microdilution assay; type: functional; details: USA300, 18 h, read-out: MBC99.9
# Staphylococcus aureus [4] = assay: Bactericidal activity against methicillin-resistant Staphylococcus aureus NRS107 up to 18 hrs by broth microdilution assay; type: functional; details: NRS107, 18 h, read-out: MBC99.9
# Staphylococcus aureus [5] = assay: Antibacterial activity against methicillin-resistant Staphylococcus aureus NRS119 after 20 hrs by broth microdilution assay; type: functional; details: NRS119, 20 h; summary of the method: as §1
# Staphylococcus aureus [6] = assay: Bactericidal activity against methicillin-resistant Staphylococcus aureus NRS119 up to 18 hrs by broth microdilution assay; type: functional; details: NRS119, 18 h, read-out: MBC99.9
# Staphylococcus aureus [7] = assay: Antibacterial activity against methicillin-resistant Staphylococcus aureus NRS123 (USA400) after 20 hrs by broth microdilution assay; type: functional; summary of the method: as §1
# Staphylococcus aureus [8] = assay: Bactericidal activity against methicillin resistant Staphylococcus aureus NRS123 (USA400) up to 18 hrs by broth microdilution assay; type: functional; details: read-out: MBC99.9
# Staphylococcus aureus [9] = assay: Antibacterial activity against vancomycin-resistant Staphylococcus aureus VRS10 after 20 hrs by broth microdilution assay; type: functional; details: VRS10, 20 h; summary of the method: as §1
# Staphylococcus aureus [10] = assay: Bactericidal activity against methicillin resistant vancomycin-resistant Staphylococcus aureus VRS10 up to 18 hrs by broth microdilution assay; type: functional; details: VRS10, 18 h, read-out: MBC99.9
# Staphylococcus aureus [11] = assay: Antibacterial activity against vancomycin-resistant Staphylococcus aureus VRS11a after 20 hrs by broth microdilution assay; type: functional; summary of the method: as §1
# Staphylococcus aureus [12] = assay: Bactericidal activity against methicillin resistant vancomycin-resistant Staphylococcus aureus VRS11a up to 18 hrs by broth microdilution assay; type: functional; details: read-out: MBC99.9
# Staphylococcus aureus [13] = assay: Antibacterial activity against vancomycin-resistant Staphylococcus aureus VRS12 after 20 hrs by broth microdilution assay; type: functional; details: VRS12, 20 h; summary of the method: as §1
# Staphylococcus aureus [14] = assay: Bactericidal activity against methicillin resistant vancomycin-resistant Staphylococcus aureus VRS12 up to 18 hrs by broth microdilution assay; type: functional; details: VRS12, 18 h, read-out: MBC99.9
# Summary of the method: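 MBC set up from the MIC plates. Aliquots from wells with no growth spotted onto tryptic soy agar and incubated at 37 °C for at least 18 hours. MBC taken as the lowest concentration giving 99.9% inhibition of bacterial growth.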
# Staphylococcus aureus [15] = assay: Potency index, ratio of vancomycin MIC to compound MIC for antibacterial activity against vancomycin-resistant Staphylococcus aureus VRS10; type: functional
# Staphylococcus aureus [16] = assay: Potency index, ratio of vancomycin MIC to compound MIC for antibacterial activity against vancomycin-resistant Staphylococcus aureus VRS11a; type: functional
# Staphylococcus aureus [17] = assay: Potency index, ratio of vancomycin MIC to compound MIC for antibacterial activity against vancomycin-resistant Staphylococcus aureus VRS12; type: functional
# Staphylococcus aureus [18] = assay: Ratio of MBC to MIC for methicillin-resistant Staphylococcus aureus USA300; type: functional
# Summary of the method: (§2)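 MBC/MIC ratio. […] MBC by plating no-growth wells onto tryptic soy agar at 37 °C for at least 18 h; taken as the concentration giving 99.9% growth inhibition.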
# Staphylococcus aureus [19] = assay: Ratio of MBC to MIC for methicillin-resistant Staphylococcus aureus NRS107; type: functional; summary of the method: as §2
# Staphylococcus aureus [20] = assay: Ratio of MBC to MIC for methicillin-resistant Staphylococcus aureus NRS119; type: functional; summary of the method: as §2
# Staphylococcus aureus [21] = assay: Ratio of MBC to MIC for methicillin-resistant Staphylococcus aureus NRS123 (USA400); type: functional; summary of the method: as §2
# Staphylococcus aureus [22] = assay: Ratio of MBC to MIC for vancomycin-resistant Staphylococcus aureus VRS10; type: functional; summary of the method: as §2
# Staphylococcus aureus [23] = assay: Ratio of MBC to MIC for vancomycin-resistant Staphylococcus aureus VRS11a; type: functional; summary of the method: as §2
# Staphylococcus aureus [24] = assay: Ratio of MBC to MIC for vancomycin-resistant Staphylococcus aureus VRS12; type: functional; summary of the method: as §2
# Staphylococcus aureus [25] = assay: Antibacterial activity against methicillin-resistant Staphylococcus aureus USA300 in Balb/c mouse skin infection model assessed as reduction in bacterial burden in wounded skin area at 2% administered topically twice daily for 5 consecutive days measured 12 hrs post last dose relative to control; type: functional; parameters: scale not given: the % may be the effect or the level left
# Summary of the method: (§3)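 Female Balb/c mice, 8 weeks old, n=5 per group. Intradermal injection of 40 μL of 1.32×10^9 CFU/mL USA300; a wound formed by ~66 h. Treated topically with a 2% suspension in petroleum jelly twice daily for 5 days; the vehicle group served as control. Wounds excised 12 h after the last dose, homogenized in PBS and plated on mannitol salt agar; sites also observed for redness and swelling.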
# Mus musculus [26] = assay: Induction of inflammation in Balb/c mouse infected with methicillin-resistant Staphylococcus aureus USA300 assessed as redness around wounded skin area at 2% administered topically twice daily for 5 consecutive days measured 12 hrs post last dose relative to control; type: organism-based; details: in vivo, topical_or_ocular; summary of the method: as §3
# Mus musculus [27] = assay: Induction of inflammation in Balb/c mouse infected with methicillin-resistant Staphylococcus aureus USA300 assessed as swelling around wounded skin area at 2% administered topically twice daily for 5 consecutive days measured 12 hrs post last dose; type: organism-based; details: in vivo, topical_or_ocular; summary of the method: as §3
# Mus musculus [28] = assay: Toxicity in wounded skin area of Balb/c mouse infected with methicillin-resistant Staphylococcus aureus USA300 at 2% administered topically twice daily for 5 consecutive days measured 12 hrs post last dose; type: organism-based; details: in vivo, topical_or_ocular; summary of the method: as §3
compound,measurement,setting,value
CCCCCC#Cc1ccc(-c2nc(C)c(/C(C)=N/NC3=NCCN3)s2)cc1,MIC,Staphylococcus aureus [1],16 µg/mL
same,MIC,Staphylococcus aureus [2],4 µg/mL
same,MBC,Staphylococcus aureus [3],8 µg/mL
same,MBC,Staphylococcus aureus [4],32 µg/mL
same,MIC,Staphylococcus aureus [5],16 µg/mL
same,MBC,Staphylococcus aureus [6],32 µg/mL
same,MIC,Staphylococcus aureus [7],16 µg/mL
same,MBC,Staphylococcus aureus [8],32 µg/mL
same,MIC,Staphylococcus aureus [9],8 µg/mL
same,MBC,Staphylococcus aureus [10],64 µg/mL
same,MIC,Staphylococcus aureus [11],8 µg/mL
same,MBC,Staphylococcus aureus [12],16 µg/mL
same,MIC,Staphylococcus aureus [13],16 µg/mL
same,MBC,Staphylococcus aureus [14],32 µg/mL
same,Ratio,Staphylococcus aureus [15],>100
same,Ratio,Staphylococcus aureus [16],>100
same,Ratio,Staphylococcus aureus [17],>100
same,Ratio,Staphylococcus aureus [18],<=3
same,Ratio,Staphylococcus aureus [19],<=3
same,Ratio,Staphylococcus aureus [20],<=3
same,Ratio,Staphylococcus aureus [21],<=3
same,Ratio,Staphylococcus aureus [22],<=3
same,Ratio,Staphylococcus aureus [23],<=3
same,Ratio,Staphylococcus aureus [24],<=3
CC(=O)O[C@H]1C[C@@]2(C)[C@@H](C[C@@H](O)[C@H]3[C@@]4(C)CC[C@@H](O)[C@@H](C)[C@@H]4CC[C@@]32C)/C1=C(\CCC=C(C)C)C(=O)O [FUSIDIC ACID],Activity,Staphylococcus aureus [25],78%
same,Activity,Mus musculus [26],Non-Toxic
same,Activity,Mus musculus [27],Non-Toxic
same,Activity,Mus musculus [28],Non-Toxic
CCCC#Cc1ccc(-c2nc(C)c(/C(C)=N/NC3=NCCN3)s2)cc1,MIC,Staphylococcus aureus [2],> 64 µg/mL
same,MBC,Staphylococcus aureus [3],> 64 µg/mL
same,Ratio,Staphylococcus aureus [18],<=3
C/C(=N\NC1=NCCN1)c1sc(-c2ccc(C#Cc3ccccc3)cc2)nc1C,MIC,Staphylococcus aureus [2],8 µg/mL
same,MBC,Staphylococcus aureus [3],16 µg/mL
same,Ratio,Staphylococcus aureus [18],<=3
C/C(=N\NC(=N)N)c1sc(-c2ccc(C#CC(C)(C)N)cc2)nc1C,MIC,Staphylococcus aureus [2],64 µg/mL
same,MBC,Staphylococcus aureus [3],64 µg/mL
same,Ratio,Staphylococcus aureus [18],<=3
CCCCCCC#Cc1ccc(-c2nc(C)c(/C(C)=N/NC3=NCCN3)s2)cc1,MIC,Staphylococcus aureus [2],8 µg/mL
same,MBC,Staphylococcus aureus [3],16 µg/mL
same,Ratio,Staphylococcus aureus [18],<=3
C/C(=N\NC1=NCCN1)c1sc(-c2ccc(C#CC3CCCC3)cc2)nc1C,MIC,Staphylococcus aureus [1],16 µg/mL
same,MIC,Staphylococcus aureus [2],4 µg/mL
same,MBC,Staphylococcus aureus [3],16 µg/mL
same,MBC,Staphylococcus aureus [4],32 µg/mL
same,MIC,Staphylococcus aureus [5],32 µg/mL
same,MBC,Staphylococcus aureus [6],32 µg/mL
same,MIC,Staphylococcus aureus [7],16 µg/mL
same,MBC,Staphylococcus aureus [8],32 µg/mL
same,MIC,Staphylococcus aureus [9],4 µg/mL
same,MBC,Staphylococcus aureus [10],8 µg/mL
same,MIC,Staphylococcus aureus [11],8 µg/mL
same,MBC,Staphylococcus aureus [12],8 µg/mL
same,MIC,Staphylococcus aureus [13],16 µg/mL
same,MBC,Staphylococcus aureus [14],16 µg/mL
same,Ratio,Staphylococcus aureus [15],>100
same,Ratio,Staphylococcus aureus [16],>100
same,Ratio,Staphylococcus aureus [17],>100
same,Ratio,Staphylococcus aureus [18],<=3
same,Ratio,Staphylococcus aureus [19],<=3
same,Ratio,Staphylococcus aureus [20],<=3
same,Ratio,Staphylococcus aureus [21],<=3
same,Ratio,Staphylococcus aureus [22],<=3
same,Ratio,Staphylococcus aureus [23],<=3
same,Ratio,Staphylococcus aureus [24],<=3
C/C(=N\NC1=NCCN1)c1sc(-c2ccc(C#CCC3CCCC3)cc2)nc1C,MIC,Staphylococcus aureus [2],8 µg/mL
same,MBC,Staphylococcus aureus [3],32 µg/mL
same,Ratio,Staphylococcus aureus [18],<=3
